Source: article PMC3861362 (Clinical Pharmacology : Advances and Applications, 2013)
Entries after “also recorded” stand apart in the source; their conditions may differ. Read-outs that look alike come from different tables or passages of the source.

How the values were obtained:
[1] = format: in vivo, human (healthy Chinese subjects); details: for CL renal: plasma and urine, CLR
bovine factor Xa = bovine factor Xa (Bos taurus, UniProt P00743); test: Plasma anti-Xa activity by chromogenic assay after apixaban dosing; format: in vivo
Chain of bovine factor Xa (P00743 234-492 limits assumed): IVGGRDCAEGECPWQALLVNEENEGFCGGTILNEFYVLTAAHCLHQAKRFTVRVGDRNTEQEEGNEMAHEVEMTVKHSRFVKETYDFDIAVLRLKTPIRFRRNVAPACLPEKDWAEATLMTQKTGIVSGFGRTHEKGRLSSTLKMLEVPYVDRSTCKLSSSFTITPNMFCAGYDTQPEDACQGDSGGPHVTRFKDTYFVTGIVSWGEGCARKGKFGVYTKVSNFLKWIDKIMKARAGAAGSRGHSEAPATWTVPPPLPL
Chain of bovine factor Xa (P00743 41-180 partner limits assumed): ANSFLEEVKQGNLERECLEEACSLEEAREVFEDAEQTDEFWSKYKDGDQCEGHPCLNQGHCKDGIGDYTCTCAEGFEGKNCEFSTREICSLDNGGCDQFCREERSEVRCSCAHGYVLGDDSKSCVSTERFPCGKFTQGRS

[2] = format: in vivo, human (healthy Chinese subjects)
Outline: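 Dosing was 10 mg once on day 1, then 10 mg twice daily for 6 d, ending with the morning dose on day 9. Subjects were confined to the facility throughout and monitored for adverse events, with physical examinations, vital signs, ECGs and clinical laboratory tests.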

[3] = cited from earlier work
P-glycoprotein = details: cited from earlier work
[4] = system: breast cancer resistance protein; details: cited from earlier work
CYP3A4 = details: minor contribution from other CYP enzymes; cited from earlier work
[5] = multiple doses 10 mg twice daily, one of twelve subjects

COc1ccc(-n2nc(C(N)=O)c3c2C(=O)N(c2ccc(N4CCCCC4=O)cc2)CC3)cc1 [apixaban]
CL renal ([1]; human, oral, 10 mg, Mean (SD), multiple doses 10 mg twice daily, day 9, n=12): 20 mL/min
CL renal ([1]; human, po, 10 mg, Mean (SD), single 10 mg oral dose, day 1, n=12): 19.5 mL/min
Tmax ([1]; human, plasma, oral, 10 mg, Tmax, Median (min, max), multiple doses 10 mg twice daily, day 9, n=12): 3.5 h
half-life ([1]; human, plasma, oral, 10 mg, t½, Mean (SD), multiple doses 10 mg twice daily, day 9, n=12): 10.8 h
AUC(0-inf) ([1]; human, plasma, po, 10 mg): 2310 ng·h/mL
AUC(0-t) ([1]; human, plasma, po, 10 mg): 2270 ng·h/mL
Cmax ([1]; human, plasma, po, 10 mg): 234 ng/mL
time at which steady-state conditions were achieved ([1]; multiple doses 10 mg twice daily): by the third day of multiple-dose administration
t½, Mean (SD) ([1]; single 10 mg oral dose, day 1, n=12): 11.4 (3.6) hours
maximum anti-Xa activity, mean (SD) (bovine factor Xa; day 9, at 3 hours (peak apixaban concentration), 10 mg twice daily, low-molecular-weight heparin units): 5.57 (SD, 1.54) IU/mL
minimum anti-Xa activity, mean (SD) (bovine factor Xa; day 9, at 12 hours (trough apixaban concentration), 10 mg twice daily, low-molecular-weight heparin units): 1.94 (SD, 0.54) IU/mL
relationship between anti-Xa activity and plasma apixaban concentration (bovine factor Xa; single and multiple doses): appears to be linear; also recorded: direct linear relationship
severity of adverse events after multiple-dose administration ([2]; 10 mg twice daily): mild
overall safety and tolerability ([2]; healthy Chinese subjects, 10 mg single and twice-daily doses): safe and well tolerated
subjects with elevated alanine aminotransferase (ALT) [2, 5]: 8%
subjects with microscopic hematuria [2, 5]: 8%
subjects with positive fecal blood [2, 5]: 8%
adverse events after single dose ([2]; single-dose apixaban 10 mg): No adverse events
changes in vital signs, physical examinations, or ECGs ([2]; whole study): No clinically significant changes
deaths, serious adverse events, discontinuations, bleeding-related adverse events ([2]; whole study, 10 mg single and twice-daily doses, n=12): no bleeding-related adverse events reported; also recorded: no deaths, other serious adverse events, adverse events leading to discontinuation, or clinically significant bleeding-related adverse events
CLR ([3]; Japanese and non-Asian subjects, ref previous studies): 0.49 to 1.07 L/h
oral bioavailability [3]: ~ 50%
share of total clearance via the kidneys [3]: 27%
mean elimination t½ ([3]; healthy Western subjects): approximately 12 hours
share of dose undergoing oxidative metabolism ([3]; oral administration): ~ 25%
time to Cmax after oral administration ([3]; oral administration): ~ 3 hours
time to Cmax ([3]; white and Japanese subjects): 2 to 4 h
P-glycoprotein substrate (P-glycoprotein): substrate
breast cancer resistance protein substrate [4]: substrate
enzyme mediating oxidative metabolism (CYP3A4): primarily mediated via CYP3A4
